# Results from different studies.
# Compare with care: the assays were run in different laboratories.
# Read-out: metabolic stability
# Matrix: liver microsomes
Structure (SMILES),test system,setting,microsomal CLint
CS(=O)(=O)c1ccc(-c2cnc(N)c(-c3ccc(C(F)(F)F)nc3)c2)cc1,male CD-1 mouse,1 µM,< 11.6 µL/min/mg
Cc1cc(Nc2ccc(C(F)(F)F)cc2)c2ccccc2n1,mouse,,98 µL/min/mg
O=C(Nc1ccnc(C(F)(F)F)c1)Nc1cccc2c1OC(F)(F)O2,mouse,,92 µL/min/mg
c1ccc(C2CCN(c3nc(-c4cnn5cccnc45)nc4ccccc34)C2)nc1 (stereo not shown),mouse,,153 µL/min/mg
CCC(F)(F)c1nc2nc(C)cc(Nc3ccc(S(F)(F)(F)(F)F)cc3)n2n1,mouse,"1 µM, pH 7.4",< 10 µL/min/mg
Oc1ccc(-c2nc(N3CCC(c4ccccn4)C3)c3ccccc3n2)cc1 (stereo not shown),mouse,,388 µL/min/mg
CCN(CC)CCNC(=O)c1c(C)[nH]c(/C=C2\C(=O)Nc3ccc(F)cc32)c1C,mouse,"1 µM, pH 7.4",54 µL/min/mg
CCCOc1cccc(-c2[nH]c3cc(OC)ccc3c(=O)c2C(=O)OCC)c1,female CD-1 mouse,"19.8 µM, pH 7.4",> 15 µL/min/mg
O=C(C1CCCCC1)N1CC(=O)N2CCc3ccccc3[C@@H]2C1,mouse,"0.1 µM, pH 7.4",> 1000 µL/min/mg
Cc1cc(Nc2ccc(S(F)(F)(F)(F)F)cc2)n2nc(C(F)(F)F)nc2n1,mouse,"1 µM, pH 7.4",< 10 µL/min/mg
N#CC1CCN(c2nc(-c3ccccn3)nc3ccccc23)CC1,mouse,,105 µL/min/mg
CCOC(=O)c1c(-c2cccc(Cl)c2)[nH]c2cc(OC)c(F)cc2c1=O,female CD-1 mouse,"19.8 µM, pH 7.4",< 4 µL/min/mg
Clc1ccc(COc2cncc(-c3cnn(C4CCNCC4)c3)c2)c(Cl)c1,mouse,,28.9 µL/min/mg
CCOC(=O)C1=C(C)N/C(=C/c2cc(C)n(Cc3ccc(C(F)(F)F)cc3)c2C)C1=O,mouse,1 µM,103 µL/min/mg
CCOC(=O)c1c(-c2cccc(Oc3ccccc3)c2)[nH]c2cc(OC)c(F)cc2c1=O,female CD-1 mouse,"19.8 µM, pH 7.4",> 15 µL/min/mg
c1ccc(-c2nc(NCc3cccnc3)c3ccccc3n2)nc1,mouse,,64 µL/min/mg
Cc1cc(Nc2ccc(C(F)(F)F)cc2)n2nc(C(C)(F)F)nc2n1,mouse,"1 µM, pH 7.4",< 10 µL/min/mg
c1ccc(CN2CCN(c3nc(-c4ccccn4)nc4ccccc34)CC2)cc1,mouse,,393 µL/min/mg
CCOC(=O)c1c(-c2cccc(Br)c2)[nH]c2cc(OC)c(F)cc2c1=O,female CD-1 mouse,"19.8 µM, pH 7.4",< 4 µL/min/mg
